Key:
[1] = biological target: Bcr/Abl fusion protein (Homo sapiens, UniProt P00519); experiment: Inhibition of Bcr-Abl kinase (unknown origin) after 30 mins by HTRF assay; assay type: protein assay
[2] = tested on: K562; experiment: Antiproliferative activity against human K562 cells after 48 hrs by MTT assay; assay type: functional, cell-based; settings: K562, 48 h
How it was run: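 Exponentially growing K562 cells were seeded at 1 × 10⁴ cells/well and preincubated 24 h at 37 °C. They were then exposed to the compounds at various concentrations for 48 h. MTT (5 mg/mL solution) was added for 4 h at 37 °C, the supernatant was removed, and formazan was dissolved in DMSO. Absorbance was read at 490 nm, and IC₅₀ is reported in µM.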

Sequence of Bcr/Abl fusion protein (P00519 whole entry, the tested form may be a part): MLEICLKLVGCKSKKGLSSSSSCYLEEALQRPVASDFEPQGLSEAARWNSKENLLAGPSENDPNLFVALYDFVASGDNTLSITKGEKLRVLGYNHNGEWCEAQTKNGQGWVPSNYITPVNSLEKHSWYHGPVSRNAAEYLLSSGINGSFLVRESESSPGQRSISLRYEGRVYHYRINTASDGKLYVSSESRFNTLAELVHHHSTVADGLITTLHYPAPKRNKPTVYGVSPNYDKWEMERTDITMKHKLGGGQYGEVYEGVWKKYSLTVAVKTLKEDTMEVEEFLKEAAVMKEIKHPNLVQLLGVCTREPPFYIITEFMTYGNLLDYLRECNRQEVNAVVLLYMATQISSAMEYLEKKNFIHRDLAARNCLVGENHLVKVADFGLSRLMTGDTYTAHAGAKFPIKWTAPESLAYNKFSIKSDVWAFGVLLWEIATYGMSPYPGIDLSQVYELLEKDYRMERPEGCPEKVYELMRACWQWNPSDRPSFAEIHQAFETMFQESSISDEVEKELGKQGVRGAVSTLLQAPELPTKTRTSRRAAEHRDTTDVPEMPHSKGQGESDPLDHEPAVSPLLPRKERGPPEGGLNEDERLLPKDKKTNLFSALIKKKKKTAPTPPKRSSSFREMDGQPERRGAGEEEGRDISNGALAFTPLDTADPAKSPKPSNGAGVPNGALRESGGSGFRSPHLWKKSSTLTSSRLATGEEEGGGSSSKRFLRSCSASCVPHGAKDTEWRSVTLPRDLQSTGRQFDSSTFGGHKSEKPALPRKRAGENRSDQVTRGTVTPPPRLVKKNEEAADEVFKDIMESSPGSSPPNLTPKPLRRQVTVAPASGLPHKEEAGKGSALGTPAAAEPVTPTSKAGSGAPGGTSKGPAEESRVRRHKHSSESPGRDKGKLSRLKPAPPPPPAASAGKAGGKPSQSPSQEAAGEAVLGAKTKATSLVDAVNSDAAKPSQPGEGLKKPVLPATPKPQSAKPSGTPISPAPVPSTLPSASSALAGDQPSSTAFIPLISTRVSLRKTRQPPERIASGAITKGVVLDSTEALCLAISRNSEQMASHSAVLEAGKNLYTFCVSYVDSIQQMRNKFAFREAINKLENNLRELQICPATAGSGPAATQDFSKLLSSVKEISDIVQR
Sequence of Bcr/Abl fusion protein (P11274 whole entry, further chain, the tested form may be a part): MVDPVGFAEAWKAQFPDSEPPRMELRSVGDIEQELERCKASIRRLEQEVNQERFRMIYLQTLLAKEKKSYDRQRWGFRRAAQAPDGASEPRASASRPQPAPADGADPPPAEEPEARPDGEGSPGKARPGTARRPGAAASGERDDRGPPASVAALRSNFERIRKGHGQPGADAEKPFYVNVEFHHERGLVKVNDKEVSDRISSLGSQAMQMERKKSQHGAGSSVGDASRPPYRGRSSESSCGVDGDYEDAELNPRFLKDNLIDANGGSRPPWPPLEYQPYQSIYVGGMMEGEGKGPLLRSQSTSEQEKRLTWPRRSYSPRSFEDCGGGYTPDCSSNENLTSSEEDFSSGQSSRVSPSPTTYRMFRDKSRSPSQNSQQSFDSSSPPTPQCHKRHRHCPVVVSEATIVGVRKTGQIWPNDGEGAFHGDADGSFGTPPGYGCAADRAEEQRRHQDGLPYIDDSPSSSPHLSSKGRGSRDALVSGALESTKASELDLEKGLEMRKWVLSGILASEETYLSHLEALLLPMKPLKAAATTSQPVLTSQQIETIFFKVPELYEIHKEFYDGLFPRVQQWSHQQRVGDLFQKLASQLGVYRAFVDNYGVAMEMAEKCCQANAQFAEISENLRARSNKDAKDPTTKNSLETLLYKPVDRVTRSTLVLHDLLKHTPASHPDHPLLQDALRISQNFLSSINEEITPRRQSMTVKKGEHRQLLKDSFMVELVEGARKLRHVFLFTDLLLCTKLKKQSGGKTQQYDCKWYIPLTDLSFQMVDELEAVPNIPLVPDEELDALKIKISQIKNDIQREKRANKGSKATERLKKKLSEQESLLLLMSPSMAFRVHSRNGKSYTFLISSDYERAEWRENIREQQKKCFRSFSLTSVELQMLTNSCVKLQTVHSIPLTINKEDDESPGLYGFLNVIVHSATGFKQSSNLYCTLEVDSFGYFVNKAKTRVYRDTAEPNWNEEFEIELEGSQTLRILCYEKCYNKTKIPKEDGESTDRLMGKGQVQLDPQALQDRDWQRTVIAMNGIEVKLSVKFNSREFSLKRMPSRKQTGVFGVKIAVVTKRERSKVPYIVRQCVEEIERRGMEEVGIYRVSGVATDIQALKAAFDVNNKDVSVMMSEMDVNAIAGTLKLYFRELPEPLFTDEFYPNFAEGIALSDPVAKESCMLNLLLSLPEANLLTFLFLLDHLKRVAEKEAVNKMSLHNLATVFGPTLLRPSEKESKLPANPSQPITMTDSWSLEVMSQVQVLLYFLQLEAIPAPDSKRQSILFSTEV

Q: For `COc1ccc(C(=O)Nc2ccc(Br)cc2)cc1Nc1nccc(-c2cccnc2)n1`, which IC50 [1] is on record?
A: The IC50 was 4.79 nM.

Q: With `COc1ccc(C(=O)Nc2ccc(OCCCN(C)C)cc2)cc1Nc1nccc(-c2cccnc2)n1` as the compound, how does the IC50 [2] read?
A: Its IC50 is 38500 nM.

Q: And the IC50 [1]?
A: Its IC50 is 0.52 nM.

Q: How did the IC50 [1] turn out when `COc1ccc(C(=O)Nc2ccc(F)c(Cl)c2)cc1Nc1nccc(-c2cccnc2)n1` was run?
A: Its IC50 is 4.73 nM.

Q: Which IC50 [1] does the source give for `COc1ccc(C(=O)Nc2ccc(OCCN3CCOCC3)cc2)cc1Nc1nccc(-c2cccnc2)n1` here?
A: The IC50 was 63.3 nM.

Q: How did the IC50 [2] turn out when `COc1ccc(C(=O)Nc2cc(Br)cc(C(F)(F)F)c2)cc1Nc1nccc(-c2cccnc2)n1` was run?
A: Its IC50 is 215000 nM.

Q: How did the IC50 [1] turn out when `COc1ccc(C(=O)Nc2cccc(C(F)(F)F)c2)cc1Nc1nccc(-c2cccnc2)n1` was run?
A: Its IC50 is 4130 nM.

Q: `COc1ccc(C(=O)Nc2ccc(OCCN(C)C)cc2)cc1Nc1nccc(-c2cccnc2)n1` was tested. Which IC50 [1] did it give?
A: Its IC50 is 2.34 nM.

Q: For `CCN(CC)CCOc1ccc(NC(=O)c2ccc(OC)c(Nc3nccc(-c4cccnc4)n3)c2)cc1`, which IC50 [1] is on record?
A: Its IC50 is 1.48 nM.

Q: `Cc1cn(-c2cc(NC(=O)c3ccc(C)c(Nc4nccc(-c5cccnc5)n4)c3)cc(C(F)(F)F)c2)cn1` [NILOTINIB] was tested. Which IC50 [2] did it give?
A: Its IC50 is 89100 nM.

Q: `COc1cccc(NC(=O)c2ccc(OC)c(Nc3nccc(-c4cccnc4)n3)c2)c1` was tested. Which IC50 [2] did it give?
A: The IC50 was 93100 nM.

Q: How did the IC50 [2] turn out when `COc1ccc(C(=O)Nc2cccc(C(C)=O)c2)cc1Nc1nccc(-c2cccnc2)n1` was run?
A: The IC50 was 237000 nM.

Q: Which results are given for `COc1ccc(C(=O)Nc2ccc(OCCN3CCCCC3)cc2)cc1Nc1nccc(-c2cccnc2)n1`?
A: IC50 [2]: 5150 nM; IC50 [1]: 1110 nM

Q: With `COc1ccc(C(=O)Nc2ccc(OCCN3CCCC3)cc2)cc1Nc1nccc(-c2cccnc2)n1` as the compound, how does the IC50 [2] read?
A: Its IC50 is 38600 nM.

Q: What about the IC50 [1] of the same compound?
A: The IC50 was 350 nM.

Q: With `COc1ccc(C(=O)Nc2ccncc2)cc1Nc1nccc(-c2cccnc2)n1` as the compound, how does the IC50 [2] read?
A: Its IC50 is 94500 nM.

Q: What about the IC50 [1] of the same compound?
A: Its IC50 is 2750 nM.

Q: With `COc1ccc(C(=O)Nc2ncccn2)cc1Nc1nccc(-c2cccnc2)n1` as the compound, how does the IC50 [1] read?
A: Its IC50 is 3.78 nM.

Q: Which IC50 [1] does the source give for `COc1ccc(C(=O)Nc2ccc(OCCCN3CCOCC3)cc2)cc1Nc1nccc(-c2cccnc2)n1` here?
A: Its IC50 is 6.34 nM.

Q: Which IC50 [2] does the source give for `COc1ccc(C(=O)Nc2cccc(Cl)c2)cc1Nc1nccc(-c2cccnc2)n1` here?
A: Its IC50 is 237000 nM.

Q: And the IC50 [1]?
A: Its IC50 is 34.8 nM.

Q: Which IC50 [1] does the source give for `COc1ccc(C(=O)Nc2cccc(F)c2)cc1Nc1nccc(-c2cccnc2)n1` here?
A: Its IC50 is 3.21 nM.

Q: Which IC50 [2] does the source give for `COc1ccc(C(=O)Nc2cc(C(F)(F)F)cc(C(F)(F)F)c2)cc1Nc1nccc(-c2cccnc2)n1` here?
A: The IC50 was 4840 nM.

Q: `COc1ccc(C(=O)Nc2nccs2)cc1Nc1nccc(-c2cccnc2)n1` was tested. Which IC50 [1] did it give?
A: Its IC50 is 294 nM.

From ChEMBL document CHEMBL2375324 (Bioorg Med Chem, 2013)
